Reference: ChEMBL document CHEMBL1147936, “Regulatory molecules for the 5-HT3 receptor ion channel gating system” (Bioorg Med Chem, 2007)
Active and inactive are the calls of the source. The rule behind the calls is not given here.

What was measured:
[1] = target: T1, 5-hydroxytryptamine receptor 3A (Cavia porcellus) (UniProt O70212); experiment: Intrinsic activity at 5HT3 receptor in Hartley guinea-pig ileum assessed as muscle contraction relative to 5-hydroxytryptamine; type: tissue-based
T1 sequence (whole entry): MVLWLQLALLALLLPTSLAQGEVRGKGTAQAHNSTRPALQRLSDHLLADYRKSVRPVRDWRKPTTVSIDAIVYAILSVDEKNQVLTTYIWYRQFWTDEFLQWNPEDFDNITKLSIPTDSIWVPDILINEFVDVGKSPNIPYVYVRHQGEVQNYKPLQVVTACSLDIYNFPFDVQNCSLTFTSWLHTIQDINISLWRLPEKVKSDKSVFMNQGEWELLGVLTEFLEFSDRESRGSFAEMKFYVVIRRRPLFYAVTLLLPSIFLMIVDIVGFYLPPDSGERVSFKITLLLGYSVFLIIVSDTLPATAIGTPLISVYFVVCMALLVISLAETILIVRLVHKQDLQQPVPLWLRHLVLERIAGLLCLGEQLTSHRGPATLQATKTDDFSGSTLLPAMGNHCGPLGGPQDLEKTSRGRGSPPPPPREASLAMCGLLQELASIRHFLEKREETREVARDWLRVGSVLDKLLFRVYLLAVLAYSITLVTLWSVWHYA

[2] = target: T1, 5-hydroxytryptamine receptor 3A (Cavia porcellus); experiment: Agonist activity at 5HT3 receptor in Hartley guinea-pig ileum assessed as muscle contraction; type: functional, tissue-based
Method in brief: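 Compounds added to the bath and contractions recorded isometrically. pD2 = negative log molar concentration giving 50% of maximum contraction, from individual concentration–response curves.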

[3] = target: T1, 5-hydroxytryptamine receptor 3A (Cavia porcellus); experiment: Antagonist activity at 5HT3 receptor in Hartley guinea-pig ileum assessed as effect on 5-hydroxytryptamine-induced muscle contraction; type: functional, tissue-based; parameters: concentration or dose not given beside the values
Method in brief: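 Contractions to 5-HT recorded isometrically with and without compound present. Vehicle-treated preparation served as time-matched control. Antagonism expressed as the ratio of 5-HT contractile response in presence versus absence of compound.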

[4] = target: T1, 5-hydroxytryptamine receptor 3A (Cavia porcellus); experiment: Intrinsic activity at 5HT3 receptor in Hartley guinea-pig ileum assessed as muscle contraction at 0.1 mM relative to 5-hydroxytryptamine; type: tissue-based

Structure (SMILES) | Intrinsic activity [1] | pD2 [2] | Activity [3] [%] | Activity [4]
Cc1cccc2nc(N3CCN(C)CC3)oc12 | 0.58 | 5.48 | 89 | –
CN1CCN(c2nc3cc(Br)ccc3o2)CC1 | 0.48 | 6.21 | 89 | –
CN1CCN(c2nc3cc([N+](=O)[O-])ccc3o2)CC1 | 0.52 | 6.1 | 79 | –
CN1C2CCCC1CC(NC(=O)c1nn(C)c3ccccc13)C2 (stereo not drawn) | – | < 4 | 100 | inactive
CN1CCN(c2nc3cccc(Cl)c3o2)CC1 | 0.24 | 5.5 | 90 | –
Cc1cc(Cl)cc2nc(N3CCN(C)CC3)oc12 | 0.24 | 6.7 | 94 | –
NCCc1c[nH]c2ccc(O)cc12 | 1 | 5.34 | – | –
CN1CCN(c2nc3cc(Cl)ccc3o2)CC1 | 0.5 | 6.07 | 92 | –
CCOC(=O)c1ccc2oc(N3CCN(C)CC3)nc2c1 | – | < 4 | 28 | inactive
CC(=O)c1ccc2oc(N3CCN(C)CC3)nc2c1 | – | < 4 | 22 | inactive
CCc1ccc2oc(N3CCN(C)CC3)nc2c1 | – | < 4 | 63 | inactive
Cc1cc(Cl)c2oc(N3CCN(C)CC3)nc2c1 | 0.26 | 6.22 | 96 | –
CN1CCN(c2nc3cc(C(C)(C)C)ccc3o2)CC1 | – | < 4 | 47 | inactive
CCc1cccc2nc(N3CCN(C)CC3)oc12 | 0.15 | 5.48 | 90 | –
COc1cc(C)cc2nc(N3CCN(C)CC3)oc12 | 0.56 | 6.13 | 91 | –
COc1cccc2nc(N3CCN(C)CC3)oc12 | – | < 4 | 57 | inactive
Cc1ccc2oc(N3CCN(C)CC3)nc2c1 | 0.72 | 6 | 87 | –
COc1ccc2oc(N3CCN(C)CC3)nc2c1 | 0.78 | 4.78 | 74 | –
CN1CCN(c2nc3ccccc3o2)CC1 | 0.62 | 5.01 | 82 | –
CCc1cc(Cl)cc2nc(N3CCN(C)CC3)oc12 | 0.17 | 6.82 | 100 | –
CN1CCN(c2nc3cc(C(F)(F)F)ccc3o2)CC1 | – | < 4 | 36 | inactive
CN1CCN(c2nc3cc(F)ccc3o2)CC1 | 0.64 | 5.57 | 91 | –
Cc1cc(C)c2oc(N3CCN(C)CC3)nc2c1 | 0.62 | 6.32 | 94 | –
CCc1cc(C)cc2nc(N3CCN(C)CC3)oc12 | 0.26 | 6.46 | 99 | –
CC(C)c1cccc2nc(N3CCN(C)CC3)oc12 | – | < 4 | 81 | inactive
CN1CCN(c2nc3cc(Cl)cc(Cl)c3o2)CC1 | 0.14 | 6.51 | 90 | –
CN1CCN(c2nc3cc(N)ccc3o2)CC1 | 0.76 | 4.97 | 73 | –
COc1cc(Cl)cc2nc(N3CCN(C)CC3)oc12 | 0.62 | 6.16 | 92 | –
